Experimental findings from ChEMBL document CHEMBL3112476, “Inhibition of IκB kinase-β and IκB kinase-α by heterocyclic adamantyl arotinoids” (Bioorg Med Chem, 2014) are described below.

The target in test [1] is T1, Retinoic acid receptor RXR-alpha (Homo sapiens) (UniProt P19793).
T1 sequence (whole entry): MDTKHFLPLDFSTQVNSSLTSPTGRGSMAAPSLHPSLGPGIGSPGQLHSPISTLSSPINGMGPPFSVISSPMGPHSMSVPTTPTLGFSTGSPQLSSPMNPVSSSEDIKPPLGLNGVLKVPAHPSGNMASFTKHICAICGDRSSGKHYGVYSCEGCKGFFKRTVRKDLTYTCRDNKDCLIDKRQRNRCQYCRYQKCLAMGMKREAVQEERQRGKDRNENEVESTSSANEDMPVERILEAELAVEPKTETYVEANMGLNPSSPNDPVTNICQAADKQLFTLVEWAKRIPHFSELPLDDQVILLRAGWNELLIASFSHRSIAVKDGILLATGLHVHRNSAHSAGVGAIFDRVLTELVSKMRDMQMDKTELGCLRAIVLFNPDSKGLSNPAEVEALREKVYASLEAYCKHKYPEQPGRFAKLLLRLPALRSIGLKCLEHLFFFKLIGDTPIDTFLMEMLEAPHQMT
Description: Antagonist activity at recombinant GST-tagged RXRalpha LBD (unknown origin) assessed as inhibition of CD3254-induced fluorescein labeled D22 coactivator recruitment at 8 uM after 4 hrs by TR-FRET assay. Put shortly:
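GST-RXRα LBD (5 nM) was incubated at room temperature with 150 nM fluorescein-D22 peptide in pH 7.4 Hepes binding buffer containing DTT, with a suboptimal concentration of CD3254 plus test ligand (≤1% DMSO). Terbium anti-GST antibody (2 nM) was the donor. The 520/495 nm TR-FRET ratio was read after 4 h and expressed as Delta F% versus controls lacking GST-RXRα.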
(Time-resolved FRET reads energy transfer from a long-lived donor to a nearby acceptor.)

The target of test [2] is T2, Inhibitor of nuclear factor kappa-B kinase subunit beta (Homo sapiens, UniProt O14920).
T2 sequence (O14920 whole entry): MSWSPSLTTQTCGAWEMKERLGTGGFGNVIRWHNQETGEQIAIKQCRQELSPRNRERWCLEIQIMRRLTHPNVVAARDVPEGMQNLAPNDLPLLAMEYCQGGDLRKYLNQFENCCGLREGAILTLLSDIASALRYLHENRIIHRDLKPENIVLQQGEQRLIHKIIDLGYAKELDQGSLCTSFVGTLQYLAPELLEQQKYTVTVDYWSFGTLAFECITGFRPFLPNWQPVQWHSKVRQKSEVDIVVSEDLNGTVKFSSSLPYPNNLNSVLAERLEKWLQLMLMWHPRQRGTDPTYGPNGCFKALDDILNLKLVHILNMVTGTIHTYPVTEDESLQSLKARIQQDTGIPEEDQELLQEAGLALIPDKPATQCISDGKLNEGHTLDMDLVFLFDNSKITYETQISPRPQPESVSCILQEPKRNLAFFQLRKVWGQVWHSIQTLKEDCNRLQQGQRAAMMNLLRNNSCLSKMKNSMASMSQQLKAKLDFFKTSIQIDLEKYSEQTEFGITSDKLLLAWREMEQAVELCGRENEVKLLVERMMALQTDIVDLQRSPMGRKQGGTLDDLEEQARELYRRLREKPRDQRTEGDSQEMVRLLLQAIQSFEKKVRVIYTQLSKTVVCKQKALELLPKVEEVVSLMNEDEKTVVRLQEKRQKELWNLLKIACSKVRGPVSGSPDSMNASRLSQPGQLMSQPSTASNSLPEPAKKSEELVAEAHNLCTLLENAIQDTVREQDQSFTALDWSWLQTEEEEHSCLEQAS
Description: Inhibition of recombinant IKKbeta (unknown origin) using ulight-IkappaomegaBalpha as substrate after 1 hr by LANCE ultra TR-FRET assay.

In a further test the test system is Jurkat. The experiment in a line: Induction of apoptosis in human Jurkat cells assessed as activation of DEVDase at 5 uM after 4 hrs by fluorometric assay relative to control. It counts as functional. Put shortly:
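Jurkat cells (20,000/well, 0.5% FBS RPMI) were treated 4 h with 5 µM compound and lysed 15 min in PIPES pH 7 buffer with NP-40, cytochalasin B and protease inhibitors. An equal volume of 2× caspase buffer containing 100 µM Ac-DEVD-AFC was added. AFC fluorescence (ex 390/em 510 nm) was read every 2 min for 1 h at 37 °C; the linear slope was taken as activity, expressed as fold over DMSO control. Data: 2 experiments, triplicate.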

A short description of test [3]: Cytotoxicity against human Jurkat T cells assessed as cell viability after 24 hrs by CellTiter-Glo assay. It counts as functional, cell-based. Put shortly:
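Jurkat cells were seeded the day before treatment in RPMI with 0.5% FBS (10,000 cells/well). They were treated in triplicate across an 8-point dose series starting at 10 µM, with DMSO ≤0.1% as solvent control. ATP was measured by CellTiter-Glo luminescence after 24 h; a time-0 reading separated cytostatic from cytotoxic effects. IC50 was fitted from the curve.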

In test [4] the target is T3, Inhibitor of nuclear factor kappa-B kinase subunit epsilon (Homo sapiens) (UniProt Q14164).
T3 sequence (whole entry): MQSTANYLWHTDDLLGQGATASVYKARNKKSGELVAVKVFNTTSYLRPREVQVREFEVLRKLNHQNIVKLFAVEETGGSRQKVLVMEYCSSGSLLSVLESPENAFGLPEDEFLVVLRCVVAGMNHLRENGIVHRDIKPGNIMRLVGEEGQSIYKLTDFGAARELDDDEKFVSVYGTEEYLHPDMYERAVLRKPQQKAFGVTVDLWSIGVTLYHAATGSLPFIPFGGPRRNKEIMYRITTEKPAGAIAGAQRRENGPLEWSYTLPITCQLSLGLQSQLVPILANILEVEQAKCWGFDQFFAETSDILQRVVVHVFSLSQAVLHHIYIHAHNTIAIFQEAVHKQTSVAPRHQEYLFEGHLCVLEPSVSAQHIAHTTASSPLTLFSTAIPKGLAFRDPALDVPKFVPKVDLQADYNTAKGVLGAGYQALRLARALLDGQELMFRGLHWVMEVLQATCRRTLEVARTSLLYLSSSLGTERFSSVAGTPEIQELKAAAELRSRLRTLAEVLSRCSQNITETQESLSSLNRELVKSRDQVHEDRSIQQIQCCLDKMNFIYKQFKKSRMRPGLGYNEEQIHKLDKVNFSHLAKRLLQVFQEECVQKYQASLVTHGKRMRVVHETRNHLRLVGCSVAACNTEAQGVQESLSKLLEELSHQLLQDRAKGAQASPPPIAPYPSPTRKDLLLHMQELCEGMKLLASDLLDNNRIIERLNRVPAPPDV
Description: Inhibition of recombinant IKKepsilon (unknown origin) using ulight-rpS6 as substrate at 20 uM after 2 hrs by LANCE ultra TR-FRET assay relative to control.

Test [5] can be described thus: Cytotoxicity against human Jurkat T cells assessed as cell viability at 4 uM after 24 hrs by CellTiter-Glo assay relative to control. The format is functional. To be noted: read-out: Activity. The method, boiled down: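 Jurkat cells in 0.5% FBS RPMI were exposed to 4 µM compound or 0.1% DMSO for 24 h. Viability was read as ATP by CellTiter-Glo luminescence and expressed as percent of solvent control; below 60% counted as cell killing. Data: three experiments, triplicate.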

The target in test [6] is T4, Inhibitor of nuclear factor kappa-B kinase subunit alpha (Homo sapiens) (UniProt O15111).
T4 sequence (whole entry): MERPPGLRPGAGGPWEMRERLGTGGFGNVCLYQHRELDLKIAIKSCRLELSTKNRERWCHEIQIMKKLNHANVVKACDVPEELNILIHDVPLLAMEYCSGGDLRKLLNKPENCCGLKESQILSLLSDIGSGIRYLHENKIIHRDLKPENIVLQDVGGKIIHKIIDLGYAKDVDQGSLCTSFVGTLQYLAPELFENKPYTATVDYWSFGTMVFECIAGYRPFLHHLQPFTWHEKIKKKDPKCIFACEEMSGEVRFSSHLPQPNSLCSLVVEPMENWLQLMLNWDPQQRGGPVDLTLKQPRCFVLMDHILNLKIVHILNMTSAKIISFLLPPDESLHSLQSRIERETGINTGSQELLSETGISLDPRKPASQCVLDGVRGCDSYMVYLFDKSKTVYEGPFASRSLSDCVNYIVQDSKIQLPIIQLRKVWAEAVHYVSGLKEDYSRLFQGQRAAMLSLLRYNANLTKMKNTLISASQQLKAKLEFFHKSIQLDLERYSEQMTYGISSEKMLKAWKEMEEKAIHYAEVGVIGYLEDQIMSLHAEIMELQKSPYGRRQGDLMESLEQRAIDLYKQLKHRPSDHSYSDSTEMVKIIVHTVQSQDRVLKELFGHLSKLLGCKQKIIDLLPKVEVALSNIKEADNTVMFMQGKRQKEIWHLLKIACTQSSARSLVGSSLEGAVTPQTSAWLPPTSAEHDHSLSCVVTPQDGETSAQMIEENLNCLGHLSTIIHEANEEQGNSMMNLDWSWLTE
The experiment in a line: Inhibition of recombinant IKKalpha (unknown origin) using ulight-IkappaomegaBalpha as substrate at 20 uM after 2 hrs by LANCE ultra TR-FRET assay relative to control. The method, boiled down: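 Recombinant IKKα (4 nM), IKKβ (1 nM) or IKKε (2 nM) in 50 mM Hepes pH 7.4, 10 mM MgCl2, 1 mM EGTA, 2 mM DTT, 0.01% Tween-20. Substrate was 50 nM ULight-IκBα (IKKα/β) or ULight-rpS6 (IKKε); ATP was 1.25 µM (α/β) or 5 µM (ε). Compound was tested at 20 µM. Incubation was 1 h (IKKβ) or 2 h (IKKα/ε) at room temperature, stopped with 20 mM EDTA plus 2 nM Eu-anti-phospho antibody, then TR-FRET 665/615 nm. Results are percent inhibition versus solvent; 3–4 experiments, triplicate.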

Test [7] has as its target T5, Inhibitor of nuclear factor kappa-B kinase subunit beta (Homo sapiens) (UniProt O14920).
T5 sequence (whole entry): T2 sequence (O14920 whole entry)
Description: Inhibition of recombinant IKKbeta (unknown origin) using ulight-IkappaomegaBalpha as substrate at 20 uM after 1 hr by LANCE ultra TR-FRET assay relative to control.

The target in test [8] is T6, Retinoic acid receptor alpha (Homo sapiens) (UniProt P10276).
T6 sequence (whole entry): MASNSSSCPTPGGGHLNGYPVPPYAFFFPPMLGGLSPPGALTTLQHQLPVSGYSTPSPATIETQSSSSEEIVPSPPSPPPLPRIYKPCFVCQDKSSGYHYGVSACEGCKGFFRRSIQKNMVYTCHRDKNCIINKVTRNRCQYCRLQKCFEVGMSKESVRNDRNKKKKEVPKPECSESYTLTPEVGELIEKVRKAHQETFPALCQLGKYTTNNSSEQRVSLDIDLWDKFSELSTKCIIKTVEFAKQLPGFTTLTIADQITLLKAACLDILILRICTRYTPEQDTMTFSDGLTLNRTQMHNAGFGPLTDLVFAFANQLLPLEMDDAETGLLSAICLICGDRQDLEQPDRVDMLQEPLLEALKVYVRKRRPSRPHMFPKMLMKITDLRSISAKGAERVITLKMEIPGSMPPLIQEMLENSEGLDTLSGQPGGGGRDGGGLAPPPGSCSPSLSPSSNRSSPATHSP
The experiment in a line: Antagonist activity at Gal4-fused RARalpha (unknown origin) transfected in HEK293 cells assessed as ATRA-induced transcriptional activity at 4 uM by luciferase/beta-galactosidase reporter gene assay relative to ATRA-treated control. It counts as cell-based. Set-up: scale not given: the % may be the effect or the level left. Put shortly: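 Same Gal4-RARα HEK-293 UAS-luciferase system, stimulated with 0.1 µM atRA alone or with 4 µM compound (40-fold molar excess); 1 µM UVI2024 served as control antagonist. Background-subtracted luciferase was normalized to β-galactosidase and given as percent of atRA-stimulated cells. Data: 2–3 experiments, triplicate.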

Test [9] concerns the target T6, Retinoic acid receptor alpha (Homo sapiens). The experiment in a line: Agonist activity at Gal4-fused RARalpha (unknown origin) transfected in HEK293 cells assessed as induction of transcriptional activity at 4 uM after 6 hrs by luciferase/beta-galactosidase reporter gene assay relative to control. It counts as cell-based. The method, boiled down: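 Gal4-RARα or Gal4-RXRα (10 ng) plus 2 ng β-galactosidase vector, calcium phosphate transfection into HEK-293 cells carrying a 5×UAS luciferase reporter. After 16 h, cells were washed and given 5% charcoal-treated FBS medium, then rested 2 h. Stimulation was with 4 µM compound or 0.1% DMSO; controls were 1 µM atRA (RARα) or 1 µM CD3254 (RXRα). Harvest was at 6 h (RARα) or 24 h (RXRα). Luciferase/β-gal ratio was expressed as fold over unstimulated cells. Data: 2 experiments, triplicate.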
(In general: In a reporter assay the amount or activity of a reporter protein is the signal.)

Test [10] addresses T7, Retinoic acid receptor alpha (Homo sapiens, UniProt P10276).
T7 sequence (P10276 whole entry): T6 sequence (whole entry)
The experiment in a line: Inverse agonist activity at RARalpha (unknown origin).

In general, inhibition refers to the change of the read-out against control, counted positive when it falls. Usually IC50 stands for the concentration at which inhibition is half-maximal.

Regarding `CCCCCOc1cc2c(cc1-c1cc(/C=C/C(=O)O)ccc1O)C(C)(C)CCC2(C)C`, the inhibition in test [1] turned out to be 25%.

`COCCOCOc1ccc(C(=O)/C=C/c2ccc(C(=O)O)cc2)cc1C12CC3CC(CC(C3)C1)C2`: the IC50 in [2] came to 11.8 µM; in test [3] it was 3.33 µM. For the same compound, the “fold change (FC)” value in the test with Jurkat is 20.7. Further, the inhibition worked out at 15.8% in [4], 56.3% in [6] and 43.9% in [7]. In addition, the viability at 4 µM in [5] is 28.5%.

On to `CC1(C)CC=C(C#Cc2ccccc2)c2cc(/C=C/c3ccc(C(=O)O)cc3)ccc21`, for which, in [8], the Activity was 7.1%. For the same compound, in test [9], the fold change (FC) worked out at 1.3. For the same compound, the IC50 in test [10] was found to be 0.114 µM.

On to `O=C(O)/C=C/c1ccc(-c2ccc(O)c(C34CC5CC(CC(C5)C3)C4)c2)c(Cl)c1`, for which, in the test on Jurkat, the “fold change (FC)” value is 74.3. Besides, the results for the inhibition in [4], in test [6] and in test [7] were 24.1%, 41.3% and 40.6%, respectively. For the same compound, the viability at 4 µM in test [5] turned out to be 6.6%.

For the compound `CC(=O)NCCCOc1cc(/C=C/C(=O)O)ccc1-c1ccc(O)c(C23CC4CC(CC(C4)C2)C3)c1`, the “fold change (FC)” value in the test with Jurkat is 6.1. In addition, the inhibition in [4] was determined as 14.4%; in test [6], 5%; in test [7] it was 0%. In addition, the viability at 4 µM in test [5] stood at 42.7%.
